Experimental data reported in ChEMBL document CHEMBL1122025, “Catechol O-methyltransferase. 11. Inactivation by 5-hydroxy-3-mercapto-4-methoxybenzoic acid” (1982).

Legend:
[1] = target: T1, Catechol O-methyltransferase (Rattus norvegicus) (UniProt P22734); assay: Inhibition constant against Catechol O-methyltransferase from rat liver in the presence of 4 mM of dithiothreitol (DTT)
T1 sequence (whole entry): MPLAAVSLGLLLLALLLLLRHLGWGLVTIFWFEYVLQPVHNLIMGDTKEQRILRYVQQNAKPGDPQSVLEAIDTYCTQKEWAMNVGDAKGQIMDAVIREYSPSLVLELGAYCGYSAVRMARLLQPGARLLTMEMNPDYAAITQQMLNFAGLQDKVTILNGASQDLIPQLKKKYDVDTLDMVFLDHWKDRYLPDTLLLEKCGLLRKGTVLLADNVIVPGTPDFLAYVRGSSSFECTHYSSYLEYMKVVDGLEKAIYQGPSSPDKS

Rattus norvegicus [2] = organism: Rattus norvegicus; assay: Effect of dialysis on inhibitory potency when COMT is pre-incubated with dithiothreitol (+DTT) (after dialysis); assay type: functional
In short: (§1)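 Rat liver COMT (male Sprague-Dawley, partially purified, DTT-reactivated before use) preincubated 30 min at 37 °C in 0.2 M phosphate buffer pH 7.6 with 1 mM inhibitor, with or without 8.0 mM DTT. Activity was then assayed directly or after dialysis against 0.2 M phosphate pH 7.6 containing 8.0 mM DTT. Result expressed as % activity remaining.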

Rattus norvegicus [3] = organism: Rattus norvegicus; assay: Effect of dialysis on inhibitory potency when COMT is pre-incubated in the absence of dithiothreitol (DTT) (after dialysis (-DTT)); assay type: functional
[4] = target: T1, Catechol O-methyltransferase (Rattus norvegicus); assay: Inhibition constant against Catechol O-methyltransferase from rat liver in the absence of dithiothreitol (DTT)
Rattus norvegicus [5] = organism: Rattus norvegicus; assay: Effect of dialysis on inhibitory potency when COMT is pre-incubated with dithiothreitol (DTT) (before dialysis); assay type: functional; in short: as §1
[6] = target: T1, Catechol O-methyltransferase (Rattus norvegicus); assay: Inhibition of Catechol O-methyltransferase from rat liver at time zero with […] of the enzyme after pre-incubation for 30 min (in presence of DTT)
Rattus norvegicus [7] = organism: Rattus norvegicus; assay: Effect of dialysis on inhibitory potency when COMT is pre-incubated in the absence of dithiothreitol (DTT) (before dialysis); assay type: functional; in short: as §1
Rattus norvegicus [8] = organism: Rattus norvegicus; assay: Effect of dialysis on inhibitory potency when COMT is pre-incubated in the absence of dithiothreitol (DTT) (after dialysis(+DTT))
[9] = target: T1, Catechol O-methyltransferase (Rattus norvegicus); assay: Inhibition of Catechol O-methyltransferase from rat liver at time zero with no further inactivation of the enzyme after pre-incubation for 30 min (in absence of DTT)

Kii [1]: 743 µM
Kis [1]: 1140 µM
Kii [4]: 30.2 µM
Kis [4]: 59.9 µM
inhibition [6]: 39%
inhibition [9]: 91%
Structure (SMILES): COc1c(O)cc(C(=O)O)cc1S
Activity remaining (Rattus norvegicus [2]): 87%
Activity remaining (Rattus norvegicus [3]): 1%
Activity remaining (Rattus norvegicus [5]): 70%
Activity remaining (Rattus norvegicus [7]): 7%
Activity remaining (Rattus norvegicus [8]): 76%
